By EC50 is commonly meant the midpoint of the concentration-response curve.

Test [1] concerns the target T1, Vasopressin V1b receptor (Homo sapiens, UniProt P47901).
T1 sequence (P47901 whole entry): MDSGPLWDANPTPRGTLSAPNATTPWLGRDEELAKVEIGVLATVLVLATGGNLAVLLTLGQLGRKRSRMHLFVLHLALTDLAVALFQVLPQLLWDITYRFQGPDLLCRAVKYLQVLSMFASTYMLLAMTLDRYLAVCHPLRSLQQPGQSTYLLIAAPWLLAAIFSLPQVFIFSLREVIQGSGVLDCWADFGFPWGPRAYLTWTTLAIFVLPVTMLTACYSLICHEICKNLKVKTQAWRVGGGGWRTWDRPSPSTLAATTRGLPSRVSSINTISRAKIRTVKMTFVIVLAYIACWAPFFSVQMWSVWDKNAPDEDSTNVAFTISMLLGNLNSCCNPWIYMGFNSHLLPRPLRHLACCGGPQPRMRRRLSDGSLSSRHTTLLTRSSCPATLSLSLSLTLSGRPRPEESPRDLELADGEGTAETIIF
In words: Activation of human 3X-HA N-tagged AVP1b expressed in CHO-K1 cells incubated for 10 mins by cell Western assay. In kind it is cell-based. An outline of the steps:
(§1)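 In-cell Western read-out of ERK MAPK activation in CHO cells expressing the human receptor (OTR, AVP1a or AVP1b). Potency reported as mean ± SEM of N = 3 independent experiments.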

For test [2], the target named is Vasopressin V1a receptor (Homo sapiens, UniProt P37288). In words: Activation of human 3X-HA N-tagged AVP1a expressed in CHO-K1 cells incubated for 10 mins by cell Western assay. In kind it is cell-based. In short, it runs like this:
as §1

Test [3] has as its target T2, Oxytocin receptor (Homo sapiens, UniProt P30559).
T2 sequence (P30559 whole entry): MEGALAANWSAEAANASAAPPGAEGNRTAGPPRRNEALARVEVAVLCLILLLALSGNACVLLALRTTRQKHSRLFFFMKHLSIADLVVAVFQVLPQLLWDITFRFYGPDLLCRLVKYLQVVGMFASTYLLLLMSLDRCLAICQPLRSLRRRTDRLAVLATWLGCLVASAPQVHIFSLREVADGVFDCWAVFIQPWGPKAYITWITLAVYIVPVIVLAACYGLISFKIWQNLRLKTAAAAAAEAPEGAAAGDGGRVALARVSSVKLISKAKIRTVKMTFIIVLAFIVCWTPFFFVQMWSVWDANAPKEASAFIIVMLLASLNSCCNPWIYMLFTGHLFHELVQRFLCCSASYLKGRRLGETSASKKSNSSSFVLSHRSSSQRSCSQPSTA
The experiment in a line: Activation of human 3X-HA N-tagged OTR expressed in CHO-K1 cells incubated for 10 mins by cell Western assay. In kind it is cell-based. An outline of the steps:
as §1

Test [4] concerns Mus musculus. The experiment in a line: Antinociceptive activity against CD-1 mouse assessed as pain relief at 10 mg/kg, iv measured after 2 hrs by tail flick test. In kind it is functional, organism-based. In short, it runs like this:
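Male CD-1 mice dosed at 10 mg/kg by intravenous injection into the tail vein. Vehicle, oxytocin and morphine groups run alongside. Tail flick in 52 °C water with a 10 s cutoff. Mean ± SEM, N = 5 mice/group.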
Background: Hot-plate and tail-flick tests time the reaction to a heat stimulus.

The source made the active and inactive calls. Bridge positions count the residues as written; N and C are the ends. Square brackets hold non-standard residues; d marks the D form. Peptide text beside a SMILES is read from it. * marks the point of attachment. X1 = OC[C@H]1O[C@@H](O[C@H]2[C@H](O)[C@@H](O)[C@H](*)O[C@@H]2CO)[C@H](O)[C@@H](O)[C@H]1O; βGlc = OC[C@H]1O[C@@H](*)[C@H](O)[C@@H](O)[C@@H]1O; Dap = NC[C@H](N)C(=O)O; Aib = CC(C)(N)C(=O)O

Chain of Vasopressin V1a receptor (P37288 whole entry): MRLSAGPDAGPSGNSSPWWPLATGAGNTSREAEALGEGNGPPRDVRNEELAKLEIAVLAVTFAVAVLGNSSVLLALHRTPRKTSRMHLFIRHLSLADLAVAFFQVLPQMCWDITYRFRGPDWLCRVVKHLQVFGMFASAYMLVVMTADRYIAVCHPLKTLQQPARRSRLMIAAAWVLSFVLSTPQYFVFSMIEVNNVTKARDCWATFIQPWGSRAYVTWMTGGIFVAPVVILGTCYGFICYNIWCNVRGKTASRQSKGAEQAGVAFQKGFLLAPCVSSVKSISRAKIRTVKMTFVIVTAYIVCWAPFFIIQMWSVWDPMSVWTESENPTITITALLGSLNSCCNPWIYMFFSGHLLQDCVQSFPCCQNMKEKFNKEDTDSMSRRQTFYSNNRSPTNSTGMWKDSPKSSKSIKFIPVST

As to `CC[C@H](C)[C@@H]1NC(=O)[C@H](Cc2ccc(O)cc2)NC(=O)[C@@H](N)CCC(=O)NC[C@@H](C(=O)N2CCC[C@H]2C(=O)N[C@@H](CC(C)C)C(=O)NCC(N)=O)NC(=O)[C@H](CC(N)=O)NC(=O)[C@H](CCC(N)=O)NC1=O` (H-EYIQN[Dap]PLG-NH2; lactam 1-6), the EC50 entry in test [1] and in test [2] was “Not Active” throughout.

Regarding `CC[C@H](C)[C@@H]1NC(=O)[C@H](Cc2ccc(O)cc2)NC(=O)[C@@H](N)CCC(=O)NC[C@@H](C(=O)N2CCC[C@H]2C(=O)NC(C)(C)C(=O)N[C@@H](CO[C@@H]2O[C@H](CO)[C@@H](O)[C@H](O)[C@H]2O)C(N)=O)NC(=O)[C@H](CC(N)=O)NC(=O)[C@H](CCC(N)=O)NC1=O` (H-EYIQN[Dap]P[Aib]S(βGlc)-NH2; lactam 1-6), the EC50 in test [3] is 220 nM; in test [1], “Not Active”; in test [2], “Not Active”.

In the case of `CC[C@H](C)[C@@H]1NC(=O)[C@H](Cc2ccc(O)cc2)NC(=O)[C@@H](N)CC(=O)NC[C@@H](C(=O)N2CCC[C@H]2C(=O)N[C@@H](CC(C)C)C(=O)N[C@@H](CO[C@@H]2O[C@H](CO)[C@@H](O[C@@H]3O[C@H](CO)[C@H](O)[C@H](O)[C@H]3O)[C@H](O)[C@H]2O)C(N)=O)NC(=O)[C@H](CC(N)=O)NC(=O)[C@H](CCC(N)=O)NC1=O` (H-DYIQN[Dap]PLS(X1)-NH2; lactam 1-6), the EC50 in test [3] was 0.54 nM; in test [1] it was “Not Active”; in test [2], “Not Active”.

Take `CC[C@H](C)[C@@H]1NC(=O)[C@H](Cc2ccc(O)cc2)NC(=O)[C@@H](N)CC(=O)NC[C@@H](C(=O)N2CCC[C@H]2C(=O)N[C@@H](CC(C)C)C(=O)NCC(N)=O)NC(=O)[C@H](CC(N)=O)NC(=O)[C@H](CCC(N)=O)NC1=O` (H-DYIQN[Dap]PLG-NH2; lactam 1-6): the result in test [4] was Active. Besides, the EC50 entry in test [1] and in test [2] was “Not Active” each time.

`CC[C@H](C)[C@@H]1NC(=O)[C@H](Cc2ccc(O)cc2)NC(=O)[C@@H](N)CCC(=O)NC[C@@H](C(=O)N2CCC[C@H]2C(=O)N[C@@H](CC(C)C)C(=O)N[C@@H](CO[C@@H]2O[C@H](CO)[C@@H](O)[C@H](O)[C@H]2O)C(N)=O)NC(=O)[C@H](CC(N)=O)NC(=O)[C@H](CCC(N)=O)NC1=O` (H-EYIQN[Dap]PLS(βGlc)-NH2; lactam 1-6): the EC50 in test [3] was 0.73 nM; in test [1], “Not Active”; in test [2] it was “Not Active”.

As for `CC[C@H](C)[C@@H]1NC(=O)[C@H](Cc2ccc(O)cc2)NC(=O)[C@@H](N)CC(=O)NC[C@@H](C(=O)N2CCC[C@H]2C(=O)N[C@@H](CC(C)C)C(=O)NCC(=O)N[C@@H](CO[C@@H]2O[C@H](CO)[C@@H](O[C@@H]3O[C@H](CO)[C@H](O)[C@H](O)[C@H]3O)[C@H](O)[C@H]2O)C(N)=O)NC(=O)[C@H](CC(N)=O)NC(=O)[C@H](CCC(N)=O)NC1=O` (H-DYIQN[Dap]PLGS(X1)-NH2; lactam 1-6), the EC50 in test [3] was 160 nM; in test [1] it was “Not Active”; in test [2], “Not Active”.

In the case of `CN1CC[C@]23c4c5ccc(O)c4O[C@H]2[C@@H](O)C=C[C@H]3[C@H]1C5`, the outcome in test [4] was Active.

As for `CC[C@H](C)[C@@H]1NC(=O)[C@H](Cc2ccc(O)cc2)NC(=O)[C@@H](N)CC(=O)NC[C@@H](C(=O)N2CCC[C@H]2C(=O)NC(C)(C)C(=O)N[C@H](CO[C@@H]2O[C@H](CO)[C@@H](O)[C@H](O)[C@H]2O)C(N)=O)NC(=O)[C@H](CC(N)=O)NC(=O)[C@H](CCC(N)=O)NC1=O`, the EC50 was 0.28 nM in test [3] (cho-k1), “Not Active” in test [1] and “Not Active” in test [2].

As to `CC[C@H](C)[C@@H]1NC(=O)[C@H](Cc2ccc(O)cc2)NC(=O)[C@@H](N)CSSC[C@@H](C(=O)N2CCC[C@H]2C(=O)N[C@@H](CC(C)C)C(=O)NCC(N)=O)NC(=O)[C@H](CC(N)=O)NC(=O)[C@H](CCC(N)=O)NC1=O`, the result in test [4] was inactive.

Turning to `CC[C@H](C)[C@@H]1NC(=O)[C@H](Cc2ccc(O)cc2)NC(=O)[C@@H](N)CCC(=O)NC[C@@H](C(=O)N2CCC[C@H]2C(=O)NC(C)(C)C(=O)NCC(=O)N[C@@H](CO[C@@H]2O[C@H](CO)[C@@H](O)[C@H](O)[C@H]2O)C(N)=O)NC(=O)[C@H](CC(N)=O)NC(=O)[C@H](CCC(N)=O)NC1=O`, the EC50 was 0.06 nM in test [3], “Not Active” in test [1] and “Not Active” in test [2]. For the same molecule, the outcome in test [4] was Active.

These data come from ChEMBL document CHEMBL5223184, “Structure-Based Design of Glycosylated Oxytocin Analogues with Improved Selectivity and Antinociceptive Activity” (ACS Med Chem Lett, 2023).
